One assay relates to Canis familiaris. Put plainly: Vasodilatory activity in dog assessed as increase of femoral blood flow by 100 mL/min administered as intraarterially. Format: functional, Canis lupus familiaris. In a few lines: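 Pentobarbital-anesthetized dogs with an electromagnetic flowmeter sensor around a femoral artery. Compound was injected intraarterially through a branch vessel at increasing doses, and the peak flow increase after each dose was recorded. ED100, the dose raising flow 100 mL/min above control, was extrapolated from the dose-response curve.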

For the next assay, the system named is Rattus norvegicus. Put plainly: Antihypertensive activity in Wistar rat assessed as decrease of systolic blood pressure at 31 mg/kg, po up to 8 hrs. The class given is functional, Artery. In a few lines:
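Renal hypertension in female Wistar rats: figure-of-eight ligature on one kidney, other kidney removed. Rats with systolic pressure above 160 mmHg used, groups of ten. Tail-cuff occlusion with pulse detector measured systolic pressure before and 2, 4, 6, 8 h after a 31 mg/kg oral dose. Value is the mean decrease over 8 h ± standard error.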

The species named for the next assay is Oryctolagus cuniculus. Put plainly: Blockade of alpha-adrenergic receptor in rabbit aortic strips assessed as reduction of epinephrine-induced response. In outline:
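Rabbit aortic strip sensitized by repeated exposure to 0.01 mcg/mL epinephrine. Responses to this concentration were compared before and after 200 s incubation with rising compound concentrations. Percent blockade was calculated at each concentration. ED50, the concentration blocking the response by 50%, was extrapolated from the concentration-response curve.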

In brackets after ≈: the same amount, converted by molar mass.

Regarding `CN(C)CCCN1C(=O)C(CCCCCCCN2CCN(c3ccccc3)CC2)C(=O)c2ccccc21.CO.O=C(O)C(=O)O` (configuration not stated), the ED100 with Canis familiaris stood at 205 µg. In the assay with Rattus norvegicus, the Activity is 12 mmHg. In addition, the ED50 in the assay listed under Oryctolagus cuniculus was 0.64 µg/mL.
`COc1ccc(Cc2nccc3cc(OC)c(OC)cc23)cc1OC` [PAPAVERINE]: in the assay with Canis familiaris, the ED100 was 1825 µg.
For the molecule `Cc1ccc(N(CC2=NCCN2)c2cccc(O)c2)cc1` [PHENTOLAMINE], in the assay with Canis familiaris, the ED100 amounted to 117 µg. The Activity in the assay on Rattus norvegicus is given as 45 mmHg. Moreover, the ED50 in the assay filed under Oryctolagus cuniculus amounted to 0.03 µg/mL (≈ 0.107 µM).

Source of the values: ChEMBL document CHEMBL3243939, “Derivatives of 1,3-disubstituted 2,4(1H,3H)-quinazolinediones as possible peripheral vasodilators or antihypertensive agents” (1979).
